Assay results: paper PMC4899092 (Bioorganic & medicinal chemistry letters, 2016)

Tests used:
Pim3 = Pim3 (Homo sapiens, UniProt Q86V86); experiment: KINOMEscan primary screen binding; details: 10 μM; lower numbers indicate stronger hits
Outline: (§1)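 Test compound profiled as a single-concentration primary binding screen across a panel of 100 kinases by the KINOMEscan service, at 10 μM. Binding interactions were reported as % Ctrl, with lower values indicating stronger hits. A selectivity score, S(35), was also calculated across the panel.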

panel of 100 kinases = experiment: KINOMEscan selectivity over kinase panel; format: binding; details: KINOMEscan panel of 100 kinases, 10 μM
CSNK1D = CSNK1D (Homo sapiens, UniProt P48730); experiment: KINOMEscan primary screen binding; details: 10 μM; lower numbers indicate stronger hits
Outline: as §1

Pim1 = Pim1 (Homo sapiens, UniProt P11309); experiment: KINOMEscan primary screen binding; details: 10 μM; lower numbers indicate stronger hits
Outline: as §1

DU-145 cells = experiment: Growth inhibition of DU-145 prostate cancer cells; format: cell-based; details: read-out: IC50, growth inhibition of DU-145 cells; human prostate cancer cell line DU-145

Chain of Pim1 (P11309 whole entry): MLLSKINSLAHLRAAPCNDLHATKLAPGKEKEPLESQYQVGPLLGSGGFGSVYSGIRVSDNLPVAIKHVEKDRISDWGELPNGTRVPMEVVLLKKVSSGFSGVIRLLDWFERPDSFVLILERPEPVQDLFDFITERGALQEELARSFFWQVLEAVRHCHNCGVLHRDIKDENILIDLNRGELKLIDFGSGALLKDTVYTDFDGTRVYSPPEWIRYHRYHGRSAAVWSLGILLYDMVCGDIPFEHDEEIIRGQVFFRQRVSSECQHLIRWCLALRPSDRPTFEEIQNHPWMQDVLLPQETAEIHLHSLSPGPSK
Chain of CSNK1D (P48730 whole entry): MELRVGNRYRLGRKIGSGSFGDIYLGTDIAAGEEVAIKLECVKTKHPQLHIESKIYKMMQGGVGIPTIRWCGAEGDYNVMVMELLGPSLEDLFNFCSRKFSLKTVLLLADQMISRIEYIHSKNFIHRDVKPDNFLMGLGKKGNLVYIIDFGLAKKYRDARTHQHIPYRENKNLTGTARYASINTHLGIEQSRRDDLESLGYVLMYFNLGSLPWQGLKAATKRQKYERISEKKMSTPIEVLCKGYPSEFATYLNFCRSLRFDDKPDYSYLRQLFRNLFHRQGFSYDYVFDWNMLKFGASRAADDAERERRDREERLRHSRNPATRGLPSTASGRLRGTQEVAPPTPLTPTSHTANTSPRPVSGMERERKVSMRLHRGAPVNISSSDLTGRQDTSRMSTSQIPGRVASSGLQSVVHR

Structure (SMILES) | % Ctrl Pim3 (Pim3) | selectivity score S(35) (panel of 100 kinases) | % Ctrl CSNK1D (CSNK1D) | % Ctrl Pim1 (Pim1) | IC50 (DU-145 cells)
O=C1C2=C(C(=O)c3c(O)ccc(O)c31)[C@@H](O)[C@@H](O)[C@@H](O)C2 [Compound 4] | 36 % control | 0.022 | 30 % control | 34 % control | –
CC(C)C(C)OC1CC(=O)CC2C(=O)c3c(O)ccc(O)c3C(=O)C12 (stereo not drawn) [Compound 7] | – | – | – | – | 3.21 µM
CC(C)(C)OC1CC(O)CC2C(=O)c3c(O)ccc(O)c3C(=O)C12 (stereo not drawn) [Compound 9] | – | – | – | – | 2.02 µM
